Assay results as given in ChEMBL document CHEMBL4513216, “Probing the Open Global Health Chemical Diversity Library for Multistage-Active Starting Points for Next-Generation Antimalarials” (ACS Infect Dis, 2020).

Experiment: Toxicity liver stage against HepG2, at 10uM
Assay type: cell-based
Set-up: test concentration 10 uM, cell line HepG2-A16-CD81EGFP
Conditions: human, HepG2-A16-CD81EGFP cells; read-out: INHIBITION
Procedure, shortened: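 Uninfected HepG2-A16-CD81EGFP cells, 3 × 10^3 per well, 1536-well, plated on prespotted compound at 10 μM final, parasite-free screening media added to match infected plates; puromycin 10 μM positive, DMSO 0.5% negative; run in parallel with 48 h PbLuc assay at 37 °C, 5% CO2; viability by CellTiter-Glo luminescence, normalized to controls.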

Row | Structure (SMILES) | cytotoxicity at 10 µM
1 | CN(Cc1nc2ccccc2n1C)CC1CCCN1c1cccnn1 (stereo not given) | -4.41%
2 | Cc1noc(C)c1-c1cccc(C2CN(S(=O)(=O)N(C)C)CCO2)n1 (stereo not given) | 11.4%
3 | O=C(NCC1COCc2c(-c3ccncc3)nnn2C1)[C@H]1CCCO1 (stereo not given in full) | 1.9%
4 | O=C(Nc1ccccc1OC(F)(F)F)C1CCS(=O)(=O)C1 (stereo not given) | 10.8%
5 | COc1ccc(NC(=O)c2ccc(-n3ncc(C#N)c3N)cc2)cn1 | -5.77%
6 | CC1CN(C(=O)c2sccc2Br)CCO1 (stereo not given) | 5.15%
7 | Cc1nn(C)cc1-c1cncn1CCN(C)C1CCCC1 | -4.64%
8 | CCN1CCC(NC(=O)CN2CCCCC2Cn2cncn2)CC1 (stereo not given) | 3.27%
9 | CCOc1nnc(CN(C)C2CCCN(c3ccc(C)nn3)C2)s1 (stereo not given) | 13.2%
10 | CC(=O)c1cccc(OCCCC(=O)N(C)CCc2ccncc2)c1 | -11.7%
11 | O=C(NCc1ccccc1)N1C[C@H]2CCN[C@H]2C1 | -5.54%
12 | CC(C)(C)Oc1ccc(NCC(=O)NCc2ccco2)cc1 | 2.21%
13 | CN(C)CCN(Cc1cccc(F)c1)C(=O)c1ccc2nccn2c1 | -0.0817%
14 | COCCC(=O)N1CC2(CCN(Cc3ccncc3)CC2)C1 | -66.6%
15 | COc1cccc(CCNC(=O)CN2CCCC2c2noc(C)n2)c1 (stereo not given) | -0.489%
16 | CN1[C@H](CO)C[C@H](CNCc2ccc(CO)o2)[C@@H]1c1ccccc1F | -9.37%
17 | Cc1nnc(N2CCCC3(CN(Cc4ccncc4)CCO3)C2)o1 (stereo not given) | -13.5%
18 | CS(=O)(=O)N1CCC2(CC1)c1ccccc1[C@@H](N1CCSCC1)[C@@H]2O | -9.71%
19 | CC(C)c1nnc2n1CC(CNCc1nnc(C(C)(C)C)o1)CC2 (stereo not given) | -21.6%
20 | O=C(c1ccno1)N1CC2(CCC(C(=O)N3CCCC3)O2)C1 (stereo not given) | -157%
21 | CC(C)Oc1ncnc2c1CCN(c1cc(C(F)(F)F)ncn1)CC2 | 19%
22 | Cc1ccc(CCCC(=O)N2CC(=O)Nc3cccnc32)s1 | -36.6%
23 | O=C(NC1CCCC1)NC1CCC(C(=O)N2CCSCC2)CC1 (stereo not given) | 3.58%
24 | Cc1nc(NS(=O)(=O)c2cc(Br)ccc2C)no1 | 1.68%
25 | Cn1c(Cn2ccnc2)nnc1C1CCCN(C2CCCCC2)C1 (stereo not given) | -13.2%
26 | CC(C)CC(CO)NS(=O)(=O)Cc1ccon1 (stereo not given) | -3.33%
27 | CCN(C)S(=O)(=O)N1C[C@H]2CC[C@@H](C1)N(Cc1cscn1)C2=O | 11%
28 | O=C(Nc1cccc(CN2CCOC2=O)c1)N1CCCC1 | -3.54%

Row | Structure (SMILES) | cytotoxicity at 10 µM
29 | CCn1c(CN(C)CC(F)(F)F)nc2c(F)cccc21 | -5.35%
30 | NS(=O)(=O)c1ccc(CNC(=O)c2ccc(Cl)cc2F)cc1 | -1.59%
31 | O=C(N1CCOCC1)N1C[C@@H]2CC[C@H]1CN(C1Cc3ccccc3C1)C2 | -4.55%
32 | O=C(O)[C@@H]1CN(C(=O)CC2CCCC2)C[C@H]1c1ccc(F)cc1 | -10.2%
33 | Cn1cc(N2CC[C@@H]3CN(Cc4ccncc4)C[C@H]3C2=O)cn1 | -103%
34 | Cc1ccc(N2CCC3(CN(CCO)CCC3(F)F)C2)nn1 (stereo not given) | 7.28%
35 | Cc1cccc(-c2ccc(C(=O)NCC(C)(C)C(N)=O)c(=O)[nH]2)c1 | -10.5%
36 | CC(=O)c1cccc(NC(=O)CN2CCCCC2C(=O)N2CCCC2)c1 (stereo not given) | -8.82%
37 | COc1ccc(CNC(=O)Nc2ccc(N3CCCC3)nc2)cc1O | -18.1%
38 | O=C(CC1COCCN1)NCCc1nc(Cc2ccccc2)no1 (stereo not given) | -2.81%
39 | CC(NCc1nnc2n1CCCC2)C(=O)N1CCc2sccc2C1 (stereo not given) | -26.2%
40 | O=C(Nc1ccc(F)c(-n2cccc2)c1)NC1(CCO)CCOCC1 | 8.67%
41 | Cc1nc(CN(C)c2nccc(N(C)C)n2)cs1 | -9.86%
42 | CN(C)Cc1ccnc(C2CCCN2Cc2cc[nH]n2)n1 (stereo not given) | -0.902%
43 | CCN(C)S(=O)(=O)N[C@H]1CN(c2ccc(F)cn2)C[C@@H]1C(C)C | 10.8%
44 | CCOc1ccc(-c2cc(=O)n3c(n2)CCCCC3)cc1 | 5.36%
45 | COCC1CN(C(=O)Nc2cc(Cl)cc(Cl)c2)CCO1 (stereo not given) | -4.44%
46 | CC(=O)N1CCCN(Cc2cc(F)cc(Br)c2)CC1 | 7.72%
47 | CCc1nc(C)c([C@H]2CN(C)C[C@@H]2C(=O)NC(C)(C)c2ccccc2)[nH]1 | 2.12%
48 | O=C(NCC1SCCc2ccccc21)c1cscn1 (stereo not given) | -1.88%
49 | Cn1ccnc1CN1CCCC1CCc1ccccc1 (stereo not given) | 13.8%
50 | O=C1[C@H]2CN(C(=O)[C@H]3CCCO3)C[C@H]2CN1CC1CC1 | -6.66%
51 | CN(Cc1ccco1)C(=O)NC(Cn1ccnc1)C(C)(C)C (stereo not given) | -3.36%
52 | Cc1ncsc1C(=O)NCc1ccnc(N2CCN(C)CC2)c1 | -6.92%
53 | O=C(NCc1ccc(N2CCCC2)nc1)N1CCc2sccc2C1 | -6.87%
54 | Cc1ccc(Cl)c(CN2CCN(C)C(C(=O)O)C2)c1F (stereo not given) | -0.0679%
55 | Cc1nc(CN2CCCC(N(C)CCc3ccncc3)C2)no1 (stereo not given) | -6.93%
